Where a SMILES comes first, the peptide text is derived from it.
Legend:
[1] = Ratio of antidiuretic to vasopressor agonistic activity; assay type: functional, Urine
Summary of the method: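 Quotient of antidiuretic to vasopressor agonist potency. Each potency was measured by intravenous injection against the USP posterior pituitary standard: antidiuresis in ethanol-anesthetized, water-loaded rats, and pressor response in phenoxybenzamine-treated, urethane-anesthetized rats.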

Rattus norvegicus [2] = organism: Rattus norvegicus; test: In vitro oxytocic activity on isolated estrogen treated rat uteri with 0.5 mM Mg+2
Rattus norvegicus [3] = organism: Rattus norvegicus; test: In vitro anti-oxytocic activity on isolated estrogen treated rat uteri without Mg+2; Agonist; assay type: functional
Summary of the method: (§1)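 Uteri isolated from estrogen-treated female rats, suspended in medium containing either no Mg2+ or 0.5 mM Mg2+. Agonism estimated by the Holton method. Antagonistic pA2 values determined as described by Schild.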

Rattus norvegicus [4] = organism: Rattus norvegicus; test: Compound was tested for its antidiuretic activity; assay type: functional, Urine
Rattus norvegicus [5] = organism: Rattus norvegicus; test: Anti vasopressor activity was determined; assay type: functional, organism-based; settings: read-out: pA2 (converted)
Summary of the method: (§2)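 Vasopressor assay in urethane-anesthetized, phenoxybenzamine-treated rats, given by intravenous injection. Effective dose in nmol/kg is the antagonist dose that cuts the response to 2x units of agonist down to the response to 1x unit given before antagonist. USP posterior pituitary reference standard.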

Rattus norvegicus [6] = organism: Rattus norvegicus; test: In vitro anti-oxytocic activity on isolated estrogen treated rat uteri without Mg+2; assay type: functional; settings: read-out: pA2 (converted); summary of the method: as §1
Rattus norvegicus [7] = organism: Rattus norvegicus; test: In vitro anti-oxytocic activity on isolated estrogen treated rat uteri with 0.5 mM Mg+2; assay type: functional; settings: read-out: pA2 (converted); summary of the method: as §1
Rattus norvegicus [8] = organism: Rattus norvegicus; test: Binding affinity was determined; assay type: functional, organism-based; settings: read-out: pA2 (converted)
Rattus norvegicus [9] = test: Dose that reduces the response seen with 2x units of agonist to equal the response seen with 1x unit of agonist administered before antagonist; assay type: functional; summary of the method: as §2
Rattus norvegicus [10] = organism: Rattus norvegicus; test: In vitro anti-oxytocic activity on isolated estrogen treated rat uteri with 0.5 mM Mg+2; Agonist; assay type: functional; summary of the method: as §1
Rattus norvegicus [11] = organism: Rattus norvegicus; test: In vitro anti-oxytocic activity on isolated estrogen treated rat uteri with Mg+2; assay type: functional; settings: read-out: pA2 (converted); summary of the method: as §1

SMILES	Activity (Rattus norvegicus [4])	Kb (Rattus norvegicus [6])	Kb (Rattus norvegicus [7])	Kb (Rattus norvegicus [8])	ED (Rattus norvegicus [9])	other results
N=C(N)NCCC[C@@H](NC(=O)[C@@H]1CCCN1C(=O)[C@@H]1CSSCCC(=O)N[C@@H](Cc2ccc(O)cc2)C(=O)N[C@@H](Cc2ccccc2)C(=O)N[C@@H](CCC(N)=O)C(=O)N[C@@H](CC(N)=O)C(=O)N1)C(=O)NCC(N)=O (stereo in doubt; form 1) [DESMOPRESSIN]	1740 units/mg	–	–	–	–	Ratio [1]: 5; agonist potency (Rattus norvegicus [2]): 167 units/mg; agonist potency (Rattus norvegicus [3]): 54 units/mg
COc1ccc(C[C@@H]2NC(=O)CCSSC[C@@H](C(=O)N3CCC[C@H]3C(=O)N[C@H](CCCN=C(N)N)C(=O)NCC(N)=O)NC(=O)[C@H](CC(N)=O)NC(=O)[C@H](CCC(N)=O)NC(=O)[C@H](Cc3ccccc3)NC2=O)cc1 [listing 1 of 2 here]	–	0.0117 µM	0.0398 µM	–	–	Kb (Rattus norvegicus [5]): 0.107 µM
CCOc1ccc(C[C@@H]2NC(=O)CCSSC[C@@H](C(=O)N3CCC[C@H]3C(=O)N[C@H](CCCN=C(N)N)C(=O)NCC(N)=O)NC(=O)[C@H](CC(N)=O)NC(=O)[C@H](C(C)C)NC(=O)[C@H](Cc3ccccc3)NC2=O)cc1 [listing 1 of 2 here]	–	0.0282 µM	0.0229 µM	0.0851 µM	–	–
CCOc1ccc(C[C@@H]2NC(=O)CCSSC[C@@H](C(=O)N3CCC[C@H]3C(=O)N[C@@H](CCCN=C(N)N)C(=O)NCC(N)=O)NC(=O)[C@H](CC(N)=O)NC(=O)[C@H](CCC(N)=O)NC(=O)[C@H](Cc3ccccc3)NC2=O)cc1 [listing 1 of 2 here]	242 units/mg	–	–	–	11 nM/kg	–
CC(C)[C@@H]1NC(=O)[C@H](Cc2ccccc2)NC(=O)[C@H](Cc2ccc(O)cc2)NC(=O)CCSSC[C@@H](C(=O)N2CCC[C@H]2C(=O)N[C@H](CCCNC(=N)N)C(=O)NCC(N)=O)NC(=O)[C@H](CC(N)=O)NC1=O (HELM PEPTIDE1{[O=C(CCS[*:3])[*:2]].Y.F.V.N.C.P.[dR].G.[am]}$PEPTIDE1,PEPTIDE1,1:R3-6:R3$$$V2.0)	1230 units/mg	–	–	–	7.2 nM/kg	agonist potency (Rattus norvegicus [10]): 3 units/mg; agonist potency (Rattus norvegicus [3]): 8 units/mg
COc1ccc(C[C@@H]2NC(=O)CCSSC[C@@H](C(=O)N3CCC[C@H]3C(=O)N[C@@H](CCCN=C(N)N)C(=O)NCC(N)=O)NC(=O)[C@H](CC(N)=O)NC(=O)[C@H](C(C)C)NC(=O)[C@H](Cc3ccccc3)NC2=O)cc1 [listing 1 of 2 here]	–	0.0117 µM	0.0195 µM	0.055 µM	–	–
COc1ccc(C[C@@H]2NC(=O)CCSSC[C@@H](C(=O)N3CCC[C@H]3C(=O)N[C@H](CCCN=C(N)N)C(=O)NCC(N)=O)NC(=O)[C@H](CC(N)=O)NC(=O)[C@H](C(C)C)NC(=O)[C@H](Cc3ccccc3)NC2=O)cc1 [listing 1 of 2 here]	1740 units/mg	–	–	–	8.4 nM/kg	–
COc1ccc(C[C@@H]2NC(=O)CCSSC[C@@H](C(=O)N3CCC[C@H]3C(=O)N[C@H](CCCN=C(N)N)C(=O)NCC(N)=O)NC(=O)[C@H](CC(N)=O)NC(=O)[C@H](CCC(N)=O)NC(=O)[C@H](Cc3ccccc3)NC2=O)cc1 [listing 2 of 2 here]	236 units/mg	–	–	–	9.8 nM/kg	–
CCOc1ccc(C[C@@H]2NC(=O)CCSSC[C@@H](C(=O)N3CCC[C@H]3C(=O)N[C@@H](CCCN=C(N)N)C(=O)NCC(N)=O)NC(=O)[C@H](CC(N)=O)NC(=O)[C@H](C(C)C)NC(=O)[C@H](Cc3ccccc3)NC2=O)cc1 [listing 1 of 2 here]	187 units/mg	–	–	–	1.9 nM/kg	–
CCOc1ccc(C[C@@H]2NC(=O)CCSSC[C@@H](C(=O)N3CCC[C@H]3C(=O)N[C@H](CCCN=C(N)N)C(=O)NCC(N)=O)NC(=O)[C@H](CC(N)=O)NC(=O)[C@H](CCC(N)=O)NC(=O)[C@H](Cc3ccccc3)NC2=O)cc1 [listing 1 of 2 here]	30 units/mg	–	–	–	8.8 nM/kg	–
COc1ccc(C[C@@H]2NC(=O)CCSSC[C@@H](C(=O)N3CCC[C@H]3C(=O)N[C@H](CCCN=C(N)N)C(=O)NCC(N)=O)NC(=O)[C@H](CC(N)=O)NC(=O)[C@H](C(C)C)NC(=O)[C@H](Cc3ccccc3)NC2=O)cc1 [listing 2 of 2 here]	–	0.017 µM	0.00955 µM	0.0977 µM	–	Kb (Rattus norvegicus [11]): 0.00955 µM
COc1ccc(C[C@@H]2NC(=O)CCSSC[C@@H](C(=O)N3CCC[C@H]3C(=O)N[C@@H](CCCN=C(N)N)C(=O)NCC(N)=O)NC(=O)[C@H](CC(N)=O)NC(=O)[C@H](CCC(N)=O)NC(=O)[C@H](Cc3ccccc3)NC2=O)cc1	830 units/mg	–	–	–	–	Ratio [1]: 202
CCOc1ccc(C[C@@H]2NC(=O)CCSSC[C@@H](C(=O)N3CCC[C@H]3C(=O)N[C@@H](CCCN=C(N)N)C(=O)NCC(N)=O)NC(=O)[C@H](CC(N)=O)NC(=O)[C@H](C(C)C)NC(=O)[C@H](Cc3ccccc3)NC2=O)cc1 [listing 2 of 2 here]	–	0.0126 µM	0.0229 µM	0.0288 µM	–	–
CC(C)[C@@H]1NC(=O)[C@H](Cc2ccccc2)NC(=O)[C@H](Cc2ccc(O)cc2)NC(=O)CCSSC[C@@H](C(=O)N2CCC[C@H]2C(=O)N[C@@H](CCCN=C(N)N)C(=O)NCC(N)=O)NC(=O)[C@H](CC(N)=O)NC1=O (HELM PEPTIDE1{[O=C(CCS[*:3])[*:2]].Y.F.V.N.C.P.R.G.[am]}$PEPTIDE1,PEPTIDE1,1:R3-6:R3$$$V2.0)	1150 units/mg	–	–	–	–	Ratio [1]: 225; agonist potency (Rattus norvegicus [10]): 26 units/mg; agonist potency (Rattus norvegicus [3]): 31 units/mg
CCOc1ccc(C[C@@H]2NC(=O)CCSSC[C@@H](C(=O)N3CCC[C@H]3C(=O)N[C@H](CCCN=C(N)N)C(=O)NCC(N)=O)NC(=O)[C@H](CC(N)=O)NC(=O)[C@H](CCC(N)=O)NC(=O)[C@H](Cc3ccccc3)NC2=O)cc1 [listing 2 of 2 here]	–	0.0525 µM	0.0891 µM	0.129 µM	–	–
N=C(N)NCCC[C@@H](NC(=O)[C@@H]1CCCN1C(=O)[C@@H]1CSSCCC(=O)N[C@@H](Cc2ccc(O)cc2)C(=O)N[C@@H](Cc2ccccc2)C(=O)N[C@@H](CCC(N)=O)C(=O)N[C@@H](CC(N)=O)C(=O)N1)C(=O)NCC(N)=O (stereo in doubt; form 2) [DESMOPRESSIN]	1200 units/mg	–	–	–	–	Ratio [1]: 3037; agonist potency (Rattus norvegicus [10]): 2.9 units/mg; agonist potency (Rattus norvegicus [3]): 1.5 units/mg
CCOc1ccc(C[C@@H]2NC(=O)CCSSC[C@@H](C(=O)N3CCC[C@H]3C(=O)N[C@@H](CCCN=C(N)N)C(=O)NCC(N)=O)NC(=O)[C@H](CC(N)=O)NC(=O)[C@H](CCC(N)=O)NC(=O)[C@H](Cc3ccccc3)NC2=O)cc1 [listing 2 of 2 here]	–	0.0427 µM	0.0398 µM	0.126 µM	–	–
COc1ccc(C[C@@H]2NC(=O)CCSSC[C@@H](C(=O)N3CCC[C@H]3C(=O)N[C@@H](CCCN=C(N)N)C(=O)NCC(N)=O)NC(=O)[C@H](CC(N)=O)NC(=O)[C@H](C(C)C)NC(=O)[C@H](Cc3ccccc3)NC2=O)cc1 [listing 2 of 2 here]	789 units/mg	–	–	–	3.7 nM/kg	–
CCOc1ccc(C[C@@H]2NC(=O)CCSSC[C@@H](C(=O)N3CCC[C@H]3C(=O)N[C@H](CCCN=C(N)N)C(=O)NCC(N)=O)NC(=O)[C@H](CC(N)=O)NC(=O)[C@H](C(C)C)NC(=O)[C@H](Cc3ccccc3)NC2=O)cc1 [listing 2 of 2 here]	132 units/mg	–	–	–	6.3 nM/kg	–
